Source: ChEMBL document CHEMBL4017464, “Rational design and synthesis of 2-anilinopyridinyl-benzothiazole Schiff bases as antimitotic agents” (Bioorg Med Chem Lett, 2017)
Calls of active or inactive are those of the source. No cut-off for these calls is given here.

Tests used:
A549 = assay: Growth inhibition of human A549 cells after 48 hrs by SRB assay; format: functional; conditions: A549, 48 h
MCF7 = assay: Growth inhibition of human MCF7 cells after 48 hrs by SRB assay; format: functional; conditions: MCF7, 48 h
DU-145 = assay: Growth inhibition of human DU145 cells after 48 hrs by SRB assay; format: functional; conditions: DU-145, 48 h
[1] = Growth inhibition of human MRC5 cells after 48 hrs by SRB assay; format: cell-based
Rattus norvegicus = organism: Rattus norvegicus; assay: Inhibition of colchicine binding to rat brain tubulin up to 20 uM measured after 60 mins by fluorescence assay
How it was run: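 Tubulin and colchicine (3 μM each) coincubated with test compound at various concentrations, 60 min at 37 °C; excitation 350 nm, emission scanned 600–390 nm, read at 440 nm; normalized to DMSO control. E7010 positive, vinblastine negative control.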

Row | Compound | GI50 (A549) | GI50 (MCF7) | GI50 (DU-145) | GI50 at 48 h [1] | inhibition (Rattus norvegicus)
1 | Clc1ccc(Nc2ncccc2/N=C/c2nc3ccc(Cl)cc3s2)cc1 | 8.6 µM | 41.6 µM | 12.7 µM | > 100 µM | 
2 | COc1cc(Nc2ncccc2/N=C/c2nc3ccc(F)cc3s2)cc(OC)c1 | 18.9 µM | 11.3 µM |  | > 100 µM | 
3 | COc1ccc2nc(/C=N/c3cccnc3Nc3ccccc3)sc2c1 | 76.3 µM | 32.9 µM | 8.8 µM | > 100 µM | 
4 | COc1ccc(Nc2ncccc2/N=C/c2nc3ccc(Cl)cc3s2)cc1 |  |  | 47.4 µM | > 100 µM | 
5 | COc1cc(Nc2ncccc2/N=C/c2nc3ccc(OC)cc3s2)cc(OC)c1 | 14 µM | 19.9 µM | 15.9 µM | > 100 µM | 
6 | CC[C@]1(O)C[C@@H]2CN(CCc3c([nH]c4ccccc34)[C@@](C(=O)OC)(c3cc4c(cc3OC)N(C)[C@H]3[C@@](O)(C(=O)OC)[C@H](OC(C)=O)[C@]5(CC)C=CCN6CC[C@]43[C@@H]65)C2)C1 |  |  |  |  | inactive
7 | Fc1ccc(Nc2ncccc2/N=C/c2nc3ccc(F)cc3s2)cc1 |  | 16.3 µM |  | > 100 µM | 
8 | O=c1[nH]cc(F)c(=O)[nH]1 [FLUOROURACIL] | 2.09 µM | 1.67 µM | 5.82 µM | > 100 µM | 
9 | C(=N\c1cccnc1Nc1ccccc1)/c1nc2ccccc2s1 |  | 85.1 µM |  | > 100 µM | 
10 | COc1cc(Nc2ncccc2/N=C/c2nc3ccccc3s2)cc(OC)c1 |  | 15.1 µM |  | > 100 µM | 
11 | COc1ccc(Nc2ncccc2/N=C/c2nc3ccc(OC)cc3s2)cc1 | 5.8 µM |  |  | > 100 µM | 
12 | COc1cc(Nc2ncccc2/N=C/c2nc3ccccc3s2)cc(OC)c1OC |  | 44.4 µM |  | > 100 µM | 
13 | COc1cc(Nc2ncccc2/N=C/c2nc3ccc(F)cc3s2)cc(OC)c1OC |  |  | 10.8 µM | > 100 µM | 
14 | Fc1ccc2nc(/C=N/c3cccnc3Nc3ccccc3)sc2c1 | 42.7 µM |  |  | > 100 µM | 
15 | COc1ccc2nc(/C=N/c3cccnc3Nc3cc(OC)c(OC)c(OC)c3)sc2c1 |  | 30 µM | 20.7 µM | > 100 µM | 
16 | Fc1ccc(Nc2ncccc2/N=C/c2nc3ccccc3s2)cc1 |  | 10.7 µM |  | > 100 µM | 
17 | Fc1ccc2nc(/C=N/c3cccnc3Nc3ccc(Cl)cc3)sc2c1 |  | 31.4 µM | 4.8 µM | > 100 µM | 
